In ChEMBL document CHEMBL4130630 (J Med Chem, 2018):

Assays:
[1] = biological target: T1, Sodium- and chloride-dependent GABA transporter 1 (Mus musculus, UniProt P31648); assay: Inhibition of mouse GAT1 expressed in HEK293 cells assessed as reduction in [3H]GABA uptake preincubated for 25 mins followed by [3H]GABA addition measured after 4 mins by liquid scintillation counting analysis; type: cell-based
In short: (§1)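 HEK293 cells stably expressing the mouse GAT subtype (about 200000 cells) preincubated with compound for 25 min at 25 °C in the dark with shaking. Then 8 nM [3H]GABA plus 32 nM unlabeled GABA (final) added for 4 min. Stopped by filtration; filter radioactivity by scintillation counting. Photoisomerized 10 mM DMSO-d6 stocks (photostationary state, Z/E ratio by 1H NMR) diluted protected from light; non-irradiated stock tested in parallel.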

GABA transporter 4 = biological target: T2, GABA transporter 4 (Mus musculus, UniProt P31650); assay: Inhibition of mouse GAT4 expressed in HEK293 cells assessed as reduction in [3H]GABA uptake preincubated for 25 mins followed by [3H]GABA addition measured after 4 mins by liquid scintillation counting analysis; type: cell-based; in short: as §1
T2 sequence (P31650 whole entry): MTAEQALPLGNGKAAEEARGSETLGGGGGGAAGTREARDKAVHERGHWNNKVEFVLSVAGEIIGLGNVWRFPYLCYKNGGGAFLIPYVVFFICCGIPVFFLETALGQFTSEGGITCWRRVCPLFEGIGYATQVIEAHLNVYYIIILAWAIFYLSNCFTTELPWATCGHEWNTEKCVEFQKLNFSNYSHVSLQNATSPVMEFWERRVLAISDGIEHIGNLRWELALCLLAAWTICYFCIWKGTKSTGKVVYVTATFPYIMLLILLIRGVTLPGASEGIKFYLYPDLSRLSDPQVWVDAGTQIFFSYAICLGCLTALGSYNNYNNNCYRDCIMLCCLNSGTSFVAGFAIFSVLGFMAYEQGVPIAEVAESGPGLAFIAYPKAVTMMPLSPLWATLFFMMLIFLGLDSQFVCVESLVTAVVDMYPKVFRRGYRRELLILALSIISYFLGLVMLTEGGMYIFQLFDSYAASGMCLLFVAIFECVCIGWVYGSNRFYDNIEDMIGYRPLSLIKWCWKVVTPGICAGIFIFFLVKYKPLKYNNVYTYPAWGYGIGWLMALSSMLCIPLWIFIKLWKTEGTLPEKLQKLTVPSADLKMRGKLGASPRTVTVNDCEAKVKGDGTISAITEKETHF

[2] = biological target: T1, Sodium- and chloride-dependent GABA transporter 1; assay: Inhibition of mouse GAT1 expressed in HEK293 cells assessed as reduction in [3H]GABA uptake; type: cell-based
[3] = biological target: Sodium- and chloride-dependent GABA transporter 1 (Mus musculus) (UniProt P31648); assay: (§2) Inhibition of GAT1 in C57BL/6N mouse dentate gyrus granule cells assessed as induction of tonic GABAA receptor-mediated current response by measuring shift in holding current amplitude at 10 uM by Whole cell voltage-clamp method
In short: (§3)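 Acute 350 μm coronal dorsal hippocampal slices from mice, recovered 30 min at 34 °C then ≥30 min at room temperature in carbogenated saline (pH 7.4). Superfused at room temperature with NBQX 5 μM, APV 50 μM, CGP 55845 5 μM. Granule cell whole-cell voltage clamp at −70 mV. Compound bath-applied; activated form made by 340 nm UV for 10 min on 10 mM stock just before addition; bicuculline methiodide 20 μM.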

[4] = Half life of thermal relaxation of compound in pH 7.4 DMSO-d6/phosphate-buffer using photoirradiated compound at 10 uM incubated in dark by UV/vis-spectroscopy; type: physicochemical; settings: pH 7.4, 10 µM
[5] = biological target: T1, Sodium- and chloride-dependent GABA transporter 1; assay: (§4) Inhibition of mouse GAT1 expressed in HEK293 cells assessed as reduction in [3H]GABA uptake preincubated cells with photoirradiated compound for 25 mins followed by [3H]GABA addition measured after 4 mins by liquid scintillation counting method; type: cell-based; in short: as §1
[6] = Half life of thermal relaxation of compound in pH 7.4 DMSO-d6/phosphate-buffer using photoirradiated compound at 25 uM incubated in dark by UV/vis-spectroscopy; type: physicochemical; settings: pH 7.4, 25 µM
[7] = Half life of thermal relaxation of compound in pH 7.4 DMSO-d6/phosphate-buffer using photoirradiated compound at 20 uM incubated in dark by UV/vis-spectroscopy; type: physicochemical; settings: pH 7.4, 20 µM
[8] = Half life of thermal relaxation of compound in pH 7.4 DMSO-d6/phosphate-buffer using photoirradiated compound at 50 uM incubated in dark by UV/vis-spectroscopy; type: physicochemical; settings: pH 7.4, 50 µM
[9] = Half life of thermal relaxation of compound in DMSO-d6 using photoirradiated compound by 1H NMR method; type: physicochemical
In short: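 Irradiated to photostationary state as 10 mM stock in DMSO-d6 (1 mL, within 10 min); 1H NMR spectra recorded starting immediately after irradiation. Z/E fraction α from spectra plotted against time, fit to a single exponential to give half-life; 25 °C.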

[10] = biological target: T1, Sodium- and chloride-dependent GABA transporter 1; assay: Inhibition of mouse GAT1 assessed as reduction in GABA uptake using photoirradiated compound
In short: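 A 10 mM DMSO-d6 stock was irradiated to its photostationary state: 350 nm Rayonet for diphenyldiazenes, 375 nm LED for naphthylphenyldiazenes. (Z)/(E) ratio was checked by 1H NMR, and dilutions were made protected from light. mGAT1-HEK293 cells were preincubated 25 min at 25 °C in the dark, then given 4 min uptake of 8 nM [3H]GABA plus 32 nM GABA. Filtration and scintillation counting gave pIC50.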

[11] = biological target: T1, Sodium- and chloride-dependent GABA transporter 1; assay: Inhibition of mouse GAT1 assessed as reduction in GABA uptake
[12] = biological target: Sodium- and chloride-dependent GABA transporter 1 (Mus musculus) (UniProt P31648); assay: as §2, with “amplitude using UV-activated compound” for “amplitude”, “uM in presence of GABAA receptor blocker bicuculline methiodide” for “uM”; in short: as §3
[13] = test system: betaine/GABA transporter BGT1, Slc6a12 (Mus musculus); assay: Inhibition of mouse GAT2 expressed in HEK293 cells assessed as reduction in [3H]GABA uptake by measuring remaining [3H]GABA uptake levels preincubated cells with photoirradiated compound at 100 uM for 25 mins followed by [3H]GABA addition measured after 4 mins by liquid scintillation counting …
[14] = test system: GABA transporter 2, Slc6a13 (Mus musculus); assay: Inhibition of mouse GAT3 expressed in HEK293 cells assessed as reduction in [3H]GABA uptake by measuring remaining [3H]GABA uptake levels preincubated cells with photoirradiated compound at 100 uM for 25 mins followed by [3H]GABA addition measured after 4 mins by liquid scintillation counting …
[15] = biological target: T3, GABA transporter 4 (Mus musculus) (UniProt P31650); assay: as §4, with “GAT4” for “GAT1”, “uptake by measuring remaining [3H]GABA uptake levels” for “uptake”, “compound at 100 uM” for “compound”, “method relative to control” for “method”; type: cell-based
T3 sequence (whole entry): T2 sequence (P31650 whole entry)

[16] = biological target: Sodium- and chloride-dependent GABA transporter 1 (Mus musculus) (UniProt P31648); assay: Inhibition of GAT1 in C57BL/6N mouse dentate gyrus granule cells assessed as induction of tonic GABAA receptor-mediated current response by measuring shift in holding current amplitude using UV-activated compound at 10 uM by Whole cell voltage-clamp method; in short: as §3

Row | Structure (SMILES) | IC50 [1] | IC50 [5] | other results
1 | O=C(O)C1CCCN(CC/C=C/c2cccc(/N=N/c3ccccc3)c2)C1 (stereo unspecified) | 38 µM |  | 
2 | O=C(O)C1CCCN(CCC/C=C/c2cccc(/N=N/c3ccccc3)c2)C1 (stereo unspecified) | 38 µM |  | 
3 | O=C(O)C1CCCN(CC/C=C/c2ccc(/N=N/c3cccc4ccccc34)cc2)C1 (stereo unspecified) | 8.71 µM |  | 
4 | O=C(O)C1CCCN(CC/C=C/c2ccccc2-c2ccccc2)C1 (stereo unspecified) |  |  | IC50 [2]: 0.162 µM
5 | O=C(O)[C@@H]1CCCN(CCC#Cc2cccc(/N=N/c3cccc4ccccc34)c2)C1 | 4.27 µM |  | IC50 (GABA transporter 4): 10 to 100 µM
6 | O=C(O)C1CCCN(CCC/C=C/c2cccc(/N=N/c3cccc4ccccc34)c2)C1 (stereo unspecified) | 19.5 µM |  | 
7 | O=C(O)C1CCCN(CCC/C=C/c2ccc(/N=N/c3cccc4ccccc34)cc2)C1 (stereo unspecified) | 6.46 µM |  | 
8 | O=C(O)C1CCCN(CCC#Cc2cccc(/N=N/c3cccc4ccccc34)c2)C1 (stereo unspecified) | 6.46 µM |  | 
9 | O=C(O)C1CCCN(CCC#Cc2ccccc2-c2ccccc2)C1 (stereo unspecified) |  |  | IC50 [2]: 0.1 µM
10 | O=C(O)C1CCCN(CC/C=C/c2cccc(/N=N/c3cccc4ccccc34)c2)C1 (stereo unspecified) | 12.3 µM |  | 
11 | O=C(O)C1CCCN(CCC#Cc2cccc(N=Nc3cccc4ccccc34)c2)C1 (mixture of isomers) |  | 1.95 µM | t1/2 [7]: 18 h
12 | O=C(O)C1CCCN(CCC=Cc2cccc(N=Nc3cccc4ccccc34)c2)C1 (mixture of isomers) |  | 5.89 µM | t1/2 [7]: 22 h
13 | O=C(O)[C@@H]1CCCN(CCOCCc2cccc(N=Nc3cccc4ccccc34)c2)C1 (mixture of isomers) |  |  | IC50 [10]: 1.66 µM; IC50 [11]: 0.407 µM
14 | O=C(O)C1CCCN(CCCC=Cc2ccc(N=Nc3cccc4ccccc34)cc2)C1 (mixture of isomers) |  | 6.17 µM | t1/2 [4]: 1.5 h
15 | O=C(O)C1CCCN(CCCC=Cc2cccc(N=Nc3cccc4ccccc34)c2)C1 (mixture of isomers) |  | 10 µM | t1/2 [7]: 11 h
16 | O=C(O)C1CCCN(CCC=Cc2ccc(N=Nc3cccc4ccccc34)cc2)C1 (mixture of isomers) |  | 7.41 µM | t1/2 [4]: 1.2 h
17 | O=C(O)[C@@H]1CCCN(CCC#Cc2cccc(N=Nc3cccc4ccccc34)c2)C1 (mixture of isomers) |  | 1 µM | 
18 | O=C(O)C1CCCN(CCC=Cc2cccc(N=Nc3ccccc3)c2)C1 (mixture of isomers) |  | 4.79 µM | t1/2 [6]: 312 h

Continued, in another order:

Row | IC50 [1] | IC50 [5] | Structure (SMILES) | other results
19 | 0.417 µM |  | O=C(O)[C@@H]1CCCN(CCC#Cc2ccc(/N=N/c3ccccc3)cc2)C1 | IC50 (GABA transporter 4): 10 to 100 µM
20 | 5.75 µM |  | O=C(O)C1CCCN(CCC/C=C/c2ccc(/N=N/c3ccccc3)cc2)C1 (stereo unspecified) | 
21 | 0.646 µM |  | O=C(O)C1CCCN(CCC#Cc2ccc(/N=N/c3ccccc3)cc2)C1 (stereo unspecified) | 
22 | 32.4 µM |  | O=C(O)C1CCCN(CCC#Cc2cccc(/N=N/c3ccccc3)c2)C1 (stereo unspecified) | 
23 | 12.3 µM |  | O=C(O)C1CCCN(CCCC#Cc2cccc(/N=N/c3cccc4ccccc34)c2)C1 (stereo unspecified) | 
24 | 14.5 µM |  | O=C(O)C1CCCN(CCCC#Cc2cccc(/N=N/c3ccccc3)c2)C1 (stereo unspecified) | 
25 | 3.02 µM |  | O=C(O)C1CCCN(CCCC#Cc2ccc(/N=N/c3cccc4ccccc34)cc2)C1 (stereo unspecified) | 
26 | 0.0977 µM |  | O=C(O)[C@@H]1CCCN(CCC#Cc2ccc(/N=N/c3cccc4ccccc34)cc2)C1 | IC50 (GABA transporter 4): 10 to 100 µM
27 | 7.59 µM |  | O=C(O)C1CCCN(CCCC#Cc2ccc(/N=N/c3ccccc3)cc2)C1 (stereo unspecified) | 
28 | 10 µM |  | O=C(O)C1CCCN(CC/C=C/c2ccc(/N=N/c3ccccc3)cc2)C1 (stereo unspecified) | 
29 | 0.126 µM |  | O=C(O)C1CCCN(CCC#Cc2ccc(/N=N/c3cccc4ccccc34)cc2)C1 (stereo unspecified) | 
30 | 22.4 µM |  | O=C(O)[C@@H]1CCCN(CCC#Cc2cccc(/N=N/c3ccccc3)c2)C1 | Activity [3]: -0.22 pA; IC50 (GABA transporter 4): 10 to 100 µM
31 |  | 4.9 µM | O=C(O)C1CCCN(CCCC#Cc2ccc(N=Nc3cccc4ccccc34)cc2)C1 (mixture of isomers) | t1/2 [4]: 4.3 h
32 |  | 2.57 µM | O=C(O)C1CCCN(CCC#Cc2ccc(N=Nc3ccccc3)cc2)C1 (mixture of isomers) | t1/2 [6]: 115 h
33 |  | 4.07 µM | O=C(O)C1CCCN(CCCC#Cc2cccc(N=Nc3ccccc3)c2)C1 (mixture of isomers) | t1/2 [7]: 360 h
34 |  | 23.4 µM | O=C(O)C1CCCN(CCCC=Cc2ccc(N=Nc3ccccc3)cc2)C1 (mixture of isomers) | t1/2 [8]: 45.6 h
35 |  | 25.1 µM | O=C(O)C1CCCN(CCCC=Cc2cccc(N=Nc3ccccc3)c2)C1 (mixture of isomers) | t1/2 [7]: 288 h
36 |  | 25.7 µM | O=C(O)C1CCCN(CCCC#Cc2ccc(N=Nc3ccccc3)cc2)C1 (mixture of isomers) | t1/2 [6]: 163 h
37 |  | 0.891 µM | O=C(O)C1CCCN(CCC#Cc2cccc(N=Nc3ccccc3)c2)C1 (mixture of isomers) | t1/2 [9]: 360 h; t1/2 [8]: 528 h
38 |  | 0.229 µM | O=C(O)C1CCCN(CCC#Cc2ccc(N=Nc3cccc4ccccc34)cc2)C1 (mixture of isomers) | t1/2 [4]: 3.4 h
39 |  | 0.417 µM | O=C(O)[C@@H]1CCCN(CCC#Cc2cccc(N=Nc3ccccc3)c2)C1 (mixture of isomers) | Activity [12]: -1.84 pA; Activity [13]: 76%; Activity [14]: 60%; Activity [15]: 57%; Activity [16]: -25.3 pA
40 |  | 1.45 µM | O=C(O)[C@@H]1CCCN(CCC#Cc2ccc(N=Nc3ccccc3)cc2)C1 (mixture of isomers) | 
41 |  | 0.182 µM | O=C(O)[C@@H]1CCCN(CCC#Cc2ccc(N=Nc3cccc4ccccc34)cc2)C1 (mixture of isomers) | 
42 |  | 13.8 µM | O=C(O)C1CCCN(CCCC#Cc2cccc(N=Nc3cccc4ccccc34)c2)C1 (mixture of isomers) | t1/2 [7]: 43.2 h
43 |  | 37.2 µM | O=C(O)C1CCCN(CCC=Cc2ccc(N=Nc3ccccc3)cc2)C1 (mixture of isomers) | t1/2 [8]: 26.4 h
